Results from ChEMBL document CHEMBL2380224, “Fragment-based ligand design of novel potent inhibitors of tankyrases” (J Med Chem, 2013).
Converted amounts (≈) assume the structure as drawn.

Assays:
[1] = biological target: T1, Poly [ADP-ribose] polymerase tankyrase-2 (Homo sapiens, UniProt Q9H2K2); assay: Inhibition of auto-PARsylation of GST-tagged TNKS2 PARP domain (947 to 1162) (unknown origin) expressed in Escherichia coli BL21(DE3) after 2 hrs by LC/MS analysis
T1 sequence (Q9H2K2 whole entry): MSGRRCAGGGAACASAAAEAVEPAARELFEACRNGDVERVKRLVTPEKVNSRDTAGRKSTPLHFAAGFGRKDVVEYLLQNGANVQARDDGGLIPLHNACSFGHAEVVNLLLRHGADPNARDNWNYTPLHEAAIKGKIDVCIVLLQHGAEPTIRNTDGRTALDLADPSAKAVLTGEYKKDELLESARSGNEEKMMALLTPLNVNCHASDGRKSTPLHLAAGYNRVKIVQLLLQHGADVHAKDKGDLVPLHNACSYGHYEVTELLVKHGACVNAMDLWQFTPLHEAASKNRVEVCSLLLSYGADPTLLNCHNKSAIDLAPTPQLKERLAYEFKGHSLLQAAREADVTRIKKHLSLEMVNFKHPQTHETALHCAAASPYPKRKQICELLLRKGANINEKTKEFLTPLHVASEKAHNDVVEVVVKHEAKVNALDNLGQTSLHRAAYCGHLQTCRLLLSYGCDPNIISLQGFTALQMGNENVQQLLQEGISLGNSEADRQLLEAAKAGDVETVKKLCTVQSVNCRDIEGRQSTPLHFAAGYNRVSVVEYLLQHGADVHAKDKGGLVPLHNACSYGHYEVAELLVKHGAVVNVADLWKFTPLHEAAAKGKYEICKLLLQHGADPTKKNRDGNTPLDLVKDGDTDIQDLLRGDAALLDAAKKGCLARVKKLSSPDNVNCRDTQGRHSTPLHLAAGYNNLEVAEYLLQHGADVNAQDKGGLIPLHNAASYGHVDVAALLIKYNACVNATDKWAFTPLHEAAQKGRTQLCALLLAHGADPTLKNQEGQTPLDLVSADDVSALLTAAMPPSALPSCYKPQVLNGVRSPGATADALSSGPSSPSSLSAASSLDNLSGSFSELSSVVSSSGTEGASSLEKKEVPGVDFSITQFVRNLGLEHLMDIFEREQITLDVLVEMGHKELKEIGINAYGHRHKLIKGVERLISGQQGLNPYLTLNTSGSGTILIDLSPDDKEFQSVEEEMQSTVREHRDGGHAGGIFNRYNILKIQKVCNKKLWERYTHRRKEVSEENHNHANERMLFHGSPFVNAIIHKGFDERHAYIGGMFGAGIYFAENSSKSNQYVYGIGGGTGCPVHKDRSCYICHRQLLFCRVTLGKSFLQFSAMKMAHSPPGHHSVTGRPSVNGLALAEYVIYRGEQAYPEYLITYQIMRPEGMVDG

[2] = biological target: T2, Poly [ADP-ribose] polymerase tankyrase-2 (Homo sapiens) (UniProt Q9H2K2); assay: Binding affinity to TNKS2 PARP domain (947 to 1162) (unknown origin) expressed in Escherichia coli BL21(DE3) assessed as thermal stabilization at 125 uM by differential scanning flourimetric analysis
T2 sequence (whole entry): T1 sequence (Q9H2K2 whole entry)
How it was run: (§1)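 DSF dose−response. TNKS2 at 0.2 mg/mL with SYPRO Orange (5×). Compounds were serially diluted in 100% DMSO at 50× the assay concentration. Chymotrypsin (1/100 TNKS2 mass equivalents) was added to the protein–dye mix just before the run. Scanned 25−80 °C at about 2 °C/min, ex 490/em 575 nm, and Tm shift was taken against the DMSO control.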

[3] = biological target: T2, Poly [ADP-ribose] polymerase tankyrase-2 (Homo sapiens); assay: Binding affinity to TNKS2 PARP domain (947 to 1162) (unknown origin) expressed in Escherichia coli BL21(DE3) assessed as thermal stabilization at 1 mM by differential scanning flourimetric analysis
How it was run: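 Fragment screen by DSF. TNKS2 at 0.2 mg/mL with SYPRO Orange (5×). Compound added from 50 mM DMSO stocks, giving final 1 mM and 2% DMSO; DMSO controls on each plate. Scanned 25−80 °C at about 2 °C/min, fluorescence ex 490/em 575 nm. Curves inspected visually; Tm fitted to sigmoidal transitions.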

[4] = biological target: T3, Protein mono-ADP-ribosyltransferase PARP11 (Homo sapiens) (UniProt Q9NR21); assay: Inhibition of PARP11 (unknown origin) at 10 uM relative to control
T3 sequence (whole entry): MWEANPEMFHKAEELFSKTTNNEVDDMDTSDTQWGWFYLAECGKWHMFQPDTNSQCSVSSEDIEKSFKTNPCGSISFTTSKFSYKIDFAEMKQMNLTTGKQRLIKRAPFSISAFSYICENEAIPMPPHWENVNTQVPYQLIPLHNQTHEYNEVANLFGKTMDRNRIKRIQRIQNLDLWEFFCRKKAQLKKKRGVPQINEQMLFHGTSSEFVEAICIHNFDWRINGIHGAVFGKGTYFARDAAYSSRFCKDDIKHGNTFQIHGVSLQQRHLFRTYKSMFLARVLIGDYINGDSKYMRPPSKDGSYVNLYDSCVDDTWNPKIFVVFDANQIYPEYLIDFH

[5] = biological target: T4, Protein mono-ADP-ribosyltransferase TIPARP (Homo sapiens) (UniProt Q7Z3E1); assay: Inhibition of PARP7 (unknown origin) at 10 uM relative to control
T4 sequence (whole entry): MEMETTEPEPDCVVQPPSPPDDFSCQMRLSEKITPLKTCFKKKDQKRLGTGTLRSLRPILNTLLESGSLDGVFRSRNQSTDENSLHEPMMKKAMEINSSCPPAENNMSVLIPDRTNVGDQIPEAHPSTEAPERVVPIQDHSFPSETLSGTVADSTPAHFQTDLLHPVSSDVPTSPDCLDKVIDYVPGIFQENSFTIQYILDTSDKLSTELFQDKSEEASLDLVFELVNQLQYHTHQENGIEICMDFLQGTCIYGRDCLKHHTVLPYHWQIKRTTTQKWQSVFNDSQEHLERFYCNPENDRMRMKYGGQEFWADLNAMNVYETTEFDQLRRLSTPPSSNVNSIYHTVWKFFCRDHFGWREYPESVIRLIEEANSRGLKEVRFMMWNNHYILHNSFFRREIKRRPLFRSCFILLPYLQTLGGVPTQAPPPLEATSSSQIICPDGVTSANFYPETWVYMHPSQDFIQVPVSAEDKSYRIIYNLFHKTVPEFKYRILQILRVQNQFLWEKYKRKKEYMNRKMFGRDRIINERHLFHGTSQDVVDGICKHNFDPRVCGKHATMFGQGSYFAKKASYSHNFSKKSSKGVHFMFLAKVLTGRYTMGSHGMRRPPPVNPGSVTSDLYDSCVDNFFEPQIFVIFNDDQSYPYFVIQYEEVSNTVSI

[6] = biological target: T2, Poly [ADP-ribose] polymerase tankyrase-2 (Homo sapiens); assay: Binding affinity to TNKS2 PARP domain (947 to 1162) (unknown origin) expressed in Escherichia coli BL21(DE3) assessed as thermal stabilization by differential scanning flourimetric analysis; how it was run: as §1
[7] = Thermodynamic solubility of the compound in pION buffer at 500 uM after 18 hrs at pH 4.0 by UV-spectrophotometric analysis; assay type: physicochemical; details: read-out: Therm_solubility
How it was run: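 A 50 mM DMSO stock was diluted into pH 4.0 pION buffer (final 500 μM test compound) and incubated sealed for 18 h. Samples were vacuum filtered, discarding the first filtrate used to wet the filter. Filtrate was mixed 1:1 with 1-propanol for UV read-out.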

[8] = biological target: T1, Poly [ADP-ribose] polymerase tankyrase-2; assay: Binding affinity to 6His-tagged TNKS2 PARP domain (947 to 1162) (unknown origin) expressed in Escherichia coli BL21(DE3) by surface plasmon resonance analysis
How it was run: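 SPR on a Biacore instrument. Running buffer: 20 mM PBS pH 7.4, 0.05% Tween20, 2% DMSO. His-tagged TNKS2 (20 μg/mL in 20 mM PBS pH 7.4) was capture-coupled at 10 μL/min onto a Ni²⁺/NHS doubly preactivated NTA chip, to a target of 5000 RU.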

[9] = biological target: Protein mono-ADP-ribosyltransferase PARP6 (Homo sapiens, UniProt Q2NL67); assay: Inhibition of PARP6 (unknown origin)
Chain of Protein mono-ADP-ribosyltransferase PARP6 (Q2NL67 whole entry): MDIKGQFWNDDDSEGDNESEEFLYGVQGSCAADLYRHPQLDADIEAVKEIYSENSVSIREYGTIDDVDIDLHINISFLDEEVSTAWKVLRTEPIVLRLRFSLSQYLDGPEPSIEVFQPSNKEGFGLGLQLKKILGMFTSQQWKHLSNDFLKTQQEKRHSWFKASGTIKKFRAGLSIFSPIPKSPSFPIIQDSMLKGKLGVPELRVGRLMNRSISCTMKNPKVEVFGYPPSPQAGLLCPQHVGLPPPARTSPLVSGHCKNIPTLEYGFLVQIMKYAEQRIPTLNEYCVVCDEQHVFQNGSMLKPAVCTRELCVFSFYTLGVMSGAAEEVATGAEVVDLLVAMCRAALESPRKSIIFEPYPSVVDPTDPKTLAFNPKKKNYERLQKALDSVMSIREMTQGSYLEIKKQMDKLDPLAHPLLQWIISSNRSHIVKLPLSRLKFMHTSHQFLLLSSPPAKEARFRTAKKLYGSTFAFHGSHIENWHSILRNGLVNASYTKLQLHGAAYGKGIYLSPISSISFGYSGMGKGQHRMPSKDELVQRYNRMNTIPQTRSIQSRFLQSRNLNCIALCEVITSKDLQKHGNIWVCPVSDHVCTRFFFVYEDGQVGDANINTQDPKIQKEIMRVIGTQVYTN

| SMILES | IC50 [1] | ΔTm [2] | Kd [8] | further results |
| --- | --- | --- | --- | --- |
| Cc1cc(=O)[nH]c2cc(-c3ccc(F)cc3)ccc12 | 310 nM | 3.1 °C |  |  |
| Oc1ccc2ccccc2n1 | > 20000 nM |  |  |  |
| Cc1cc(=O)[nH]c2ccccc12 | 12000 nM |  |  | ΔTm [3]: 1.1 °C |
| O=C(c1cc(Cc2n[nH]c(=O)c3ccccc23)ccc1F)N1CCN(C(=O)C2CC2)CC1 |  |  |  | inhibition [4]: 72%; inhibition [5]: 84% |
| O=c1[nH]nc(Cl)c2ccccc12 |  |  |  | Activity [6]: Dose-dependent effect; ΔTm [3]: 1.3 °C |
| Cc1cc(=O)[nH]c2cc(-c3cccc(F)c3)ccc12 | 150 nM | 4.4 °C |  |  |
| Cc1cc(=O)[nH]c2cc(-c3ccc(N)cc3Cl)ccc12 | 39 nM | 9.4 °C | 39 nM |  |
| Oc1nc(-c2ccc(C(F)(F)F)cc2)nc2c1CSCC2 |  |  |  | IC50 [9]: > 10000 nM |
| COCCNC(=O)c1ccc(-c2ccc3c(C)cc(=O)[nH]c3c2)c(Cl)c1 | 9 nM | 10.1 °C | 16 nM |  |

Further lines, with some results ahead:

| IC50 [1] | ΔTm [2] | Kd [8] | SMILES | further results |
| --- | --- | --- | --- | --- |
| 1370 nM | 1.5 °C |  | COc1ccccc1-c1ccc2c(C)cc(=O)[nH]c2c1 |  |
| > 20000 nM | 0.6 °C |  | Cc1cc(=O)[nH]c2ccc(-c3ccccc3)cc12 |  |
| 22 nM | 9.9 °C | 18 nM | Cc1cc(=O)[nH]c2cc(-c3ccc(C(=O)NCCN4CCOCC4)cc3Cl)ccc12 | solubility thermodynamic at 18 h, 500 µM [7]: 42.6 µg/mL (≈ 100 µM) |
| 9 nM | 6.3 °C | 57 nM | Cc1cc(=O)[nH]c2cc(-c3ccccc3Cl)ccc12 | solubility thermodynamic at 18 h, 500 µM [7]: < 0.1 µg/mL |
| 21 nM | 7.4 °C |  | Cc1cc(=O)[nH]c2cc(-c3ccc(C(=O)O)cc3Cl)ccc12 | solubility thermodynamic at 18 h, 500 µM [7]: 4.3 µg/mL (≈ 13.7 µM) |
| 180 nM | 3.2 °C | 900 nM | Cc1cc(=O)[nH]c2cc(-c3ccccc3)ccc12 | solubility thermodynamic at 18 h, 500 µM [7]: 0.65 µg/mL (≈ 2.76 µM) |
